From PubChem
A selection: hits, their analogues and other compounds. The true share with any hit is near 1.3%.
proCasp3 act: activates human procaspase-3. P42574. recombinant procaspase-3 D3A, Ac-DEVD-pNA absorbance 405 nm. activation, % at 8.5 µM. 330,000 compounds, 0.11% hits. AID 463141;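 active = activation above the mean of all tested compounds plus 3 SD, cut at about 21% in these data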;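 note: 0% = DMSO alone and 100% = DMSO wells spiked with extra 5 µM PC-3 D3A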
Target sequence (P42574 whole entry D9A/D28A/D175A): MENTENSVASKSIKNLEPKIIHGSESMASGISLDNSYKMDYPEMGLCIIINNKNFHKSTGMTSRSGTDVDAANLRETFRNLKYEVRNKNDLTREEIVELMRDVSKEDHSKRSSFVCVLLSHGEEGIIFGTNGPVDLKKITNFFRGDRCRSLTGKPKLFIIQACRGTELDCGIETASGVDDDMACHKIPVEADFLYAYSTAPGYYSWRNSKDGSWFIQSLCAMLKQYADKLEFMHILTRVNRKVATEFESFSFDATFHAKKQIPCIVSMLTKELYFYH
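Technique: 405 nm absorbance of p-nitroaniline, reads at 0 and 120 min; Test system: Procaspase-3 D3A mutant; Incubation: 1 h enzyme-compound preincubation, then 2 h substrate reaction, 25 °C; Repeats: singlicate, each compound tested once; Benchmarks: low control DMSO wells, high control DMSO plus 5 µM PC-3 D3A.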
CHT allo act: allosteric activators of human choline transporter CHT; Q9GZV3; CHT-expressing cells, membrane potential dye, choline EC20; hits give high values; LV-AA mutant CHT in HEK293 cells; B-score at 10 µM; 310,000 compounds, 0.49% hits; AID 488977;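 active = initial fluorescence not abnormally high and integrated response B-score, plate-corrected, over 3 SD above library mean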
proCasp7 act: counter-screen for procaspase-3 activators: activators of human procaspase-7; activation, % at 8.5 µM; P55210; recombinant procaspase-7, Ac-DEVD-pNA absorbance 405 nm; D23A/D198A/D206A triple mutant, cannot self-cleave; scale: DMSO 0, 5 µM enzyme 100; 330,000 compounds, 0.093% hits;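 active = percent activation above the screen-wide mean plus 3 SD, cut at about 25% in these data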
Target sequence (P55210 whole entry D23A/D198A/D206A): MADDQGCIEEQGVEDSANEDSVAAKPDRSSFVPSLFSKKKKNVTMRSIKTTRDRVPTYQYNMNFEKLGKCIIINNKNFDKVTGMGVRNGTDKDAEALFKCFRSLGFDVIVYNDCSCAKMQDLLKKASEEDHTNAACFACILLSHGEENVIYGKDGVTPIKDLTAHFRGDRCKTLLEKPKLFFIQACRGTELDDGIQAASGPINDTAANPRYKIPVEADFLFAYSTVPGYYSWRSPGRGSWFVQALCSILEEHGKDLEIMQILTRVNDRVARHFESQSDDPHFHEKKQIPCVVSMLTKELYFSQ
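Assay system: Uncleavable procaspase-7 mutant enzyme; Input: 2 µM procaspase-7 mutant as dispensed; Also added: DEVD-pNA substrate; Medium: Zinc-free HEPES pH 7.4 with 300 mM NaCl, 0.01% Triton X-100; Timing: 1 h compound preincubation, 2 h substrate cleavage, 25 °C; Measured by: Epi-absorbance of released pNA at 405 nm, two timepoints.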
CHT inh: inhibits the human high affinity choline transporter; Q9GZV3; CHT-expressing cells, membrane potential dye, choline response; hits give low values; B-score at 10 µM; 310,000 compounds, 0.86% hits; AID 488975;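 active = B-score over 3 SD under the library average, and starting fluorescence ratio not unusually high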;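 note: choline stimulus applied at its EC90 after an EC20 pre-addition; B-score computed on integrated fluorescence ratio after choline addition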
CHT inh conf: human CHT inhibition, confirmatory screen; CHT activity remaining % of control (hits give low values), % at 10 µM; 2,400 compounds, 70% hits; CHT-expressing cells, choline membrane potential dye; LV-to-AA substituted CHT, HEK293 cells; shares compounds with CHT inh;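 active = choline transporter activity left, mean of duplicates at 10 µM, below buffer-only control mean minus 3 SD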;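 note: depolarization triggered by choline at its EC90 following an EC20 pre-addition; 0% = hemicholinium-3 full block and 100% = buffer-only control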
HEK293 MPD ctr: activity in parental HEK293 cells lacking CHT | membrane potential dye, choline response; active = decrease or increase beyond buffer ±3SD | 2,400 compounds, 4% hits | membrane potential ratio readout (active if shifted either direction beyond buffer ±3SD; no single direction) at 10 µM | shares compounds with CHT inh;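 note: parental cells lack the transporter so any hit is non-specific; ratio is peak minus trough fluorescence over baseline after EC90 choline challenge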
Numbers without * were called inactive; i = inactive; / = not tested or not shown.

SMILES | proCasp3 act | CHT allo act | proCasp7 act | CHT inh | CHT inh conf | HEK293 MPD ctr
Cc1ccc(NC2CCCN(C(=O)CN3C(=O)c4ccccc4C3=O)C2)cc1C (stereo unspecified) | 7 | i | 5 | i | / | /
Cc1cc(N=Nc2ccccc2)c(NCC(O)C(O)C(O)CO)cc1C (stereo unspecified) | -5 | i | -2 | -11* | 30%* | i
CSCCC(NC(=O)c1ccco1)C(=O)NCC(C)(C)N1CCOCC1 (stereo unspecified) | 6 | / | -8 | / | / | /
COc1ccc(OCC(O)Cn2c(=N)n(Cc3ccccc3)c3ccccc32)cc1 (stereo unspecified) | -4 | i | -6 | -5.3* | 31%* | i
O=C(COc1cccc(C(F)(F)F)c1)NNC(=O)c1ccc(=O)[nH]c1 | 5 | / | 10 | / | / | /
Fc1ccc(-c2nc3c(-c4ccc(F)cc4)cnn3cc2CCN2CCOCC2)cc1 | 8 | i | 3 | -6.6* | 59%* | i
Cc1n[nH]c(=O)c2c(NC(=O)CSc3nc4ccccc4c(=O)n3C(C)C)oc(C)c12 | -8 | i | -6 | -10* | 48%* | i
Cc1cccc(NC(=O)NCc2ccc3c(c2)OCO3)c1C | -9 | i | -5 | -5.2* | i | i
CCOC(=O)N1CCN(C(=O)CCCn2c(=O)[nH]c3ccccc3c2=O)CC1 | 7 | i | 3 | -5.9* | 5.0%* | i
CCCn1c(=O)c2ccccc2n2c(SCCOc3ccccc3)nnc12 | 3 | i | 15 | -6.2* | i | i
Cc1cccc(C(=O)NCC(=O)OCC(=O)c2ccc(Cl)s2)c1 | / | i | / | i | / | /
Cc1cc(-c2nc3cccnc3s2)ccc1NS(=O)(=O)c1ccc2c(c1)OCCO2 | 6 | i | 7 | -7.3* | i | i
CCCS(=O)(=O)c1c(S(=O)(=O)CCC)c2cnccn2c1C(=O)c1ccc(OC)cc1 | -8 | i | -2 | i | / | /
Cc1ccc(C(=O)NCC(=O)OCC(=O)Nc2ccccc2C#N)s1 | -4 | i | -2 | -13* | 65%* | i
c1ccc(Cc2nnc3sc(-c4cccs4)nn23)cc1 | -5 | i | 5 | i | / | /
Cc1ccc(Nc2nc(CSc3nnc(-c4ccc(F)cc4)n3C)cs2)cc1 | 5 | i | -7 | -6* | 48%* | i
Cc1ccc(S(=O)(=O)CCC(=O)OC(C)C(=O)N2CCc3ccccc32)cc1 (stereo unspecified) | -3 | i | 0 | -7.4* | 37%* | i
O=C(c1c(F)cccc1F)N1CCCC(c2nc(-c3ccc(F)cc3)no2)C1 (stereo unspecified) | -2 | i | 1 | i | / | /
CCCCCC(=O)c1ccc(O)cc1O | 2 | i | 0 | -6.1* | 55%* | i
Cc1ccc(CNC(=O)CN2C(=O)CSc3ccc(S(=O)(=O)N4CCC(C)CC4)cc32)cc1 | 5 | i | 5 | i | / | /
O=C(Cn1cnc2ccccc21)OCC(=O)N1CCCCC1 | 4 | / | -4 | / | / | /
Cc1ccc2nsnc2c1S(=O)(=O)N1CCN(CCc2ccccc2)CC1 | 5 | i | -4 | -11* | 41%* | i
Cc1nn(C)c(C)c1CN(C)S(=O)(=O)c1ccc2ccccc2c1 | -7 | i | 3 | -5.1* | 51%* | i
CCOC(=O)N1CCC(NC(=O)C2CCCN(Cc3nc(-c4cccc(Cl)c4)oc3C)C2)CC1 (stereo unspecified) | 9 | i | 0 | -6.4* | 51%* | i
COc1ccc(CCN(C)c2ncnc3sccc23)cc1OC | -2 | i | 4 | i | / | /
SMILES | proCasp3 act | CHT allo act | proCasp7 act | CHT inh | CHT inh conf | HEK293 MPD ctr
COc1ccc(N2CCN(c3nc(NCCO)nc(N4CCOCC4)n3)CC2)cc1 | -11 | i | -13 | -6.1* | i | i
COC(=O)CCCCCCCCCC[N+]1(C)CCCCC1 | 9 | i | 1 | -5.1* | 42%* | i
CCN(CC)CCNC(=O)C1(O)c2cc(Br)ccc2NC(=O)N1c1ccccc1 (stereo unspecified) | -6 | i | 4 | i | / | /
CCn1cc(C(=O)N[C@@H](CCSC)C(=O)NC(C)(C)CO)c(=O)c2cc3c(cc21)OCO3 | 17 | i | 5 | i | / | /
O=C(Nc1cccnc1)/C(N=Nc1cccnc1)=C(\O)c1ccccc1 | -9 | i | -11 | i | / | /
Cn1c(=O)c(C(=O)COC(=O)c2cc(-c3ccco3)nc3ccccc23)c(N)n(CC2CC2)c1=O | -18 | i | -11 | -5.5* | / | /
Cc1sc2ncn(CCn3cnc4sc(C)c(C)c4c3=O)c(=O)c2c1C | 1 | i | -1 | i | / | /
CC(=O)c1ccc(N2CCN(C(=O)CCCn3c(=O)[nH]c4ccccc4c3=O)CC2)cc1 | -10 | i | 7 | i | / | /
COc1cccc(NC(=O)CN2CCN(c3ccccc3F)CC2)c1 | 4 | i | -3 | -5.9* | i | i
CCc1cccc(C)c1NC(=O)c1ccc(CN2CCc3ccccc3C2)cc1 | -6 | i | -3 | -5.4* | 71%* | i
CCN1CCC(Nc2ccnc3cc(Cl)ccc23)CC1 | 0 | i | -2 | -6.6* | i | 4.2*
Cc1nnc(SCC(=O)N(CCC#N)c2ccc3c(c2)OCCO3)s1 | 8 | / | -10 | / | / | /
O=C(N/N=C\c1cccs1)c1ccccc1-n1cccc1 | 0 | i | 5 | -5.3* | i | i
COc1ccc(CCn2c(=N)c(S(=O)(=O)c3ccc(C)cc3)cc3c(=O)n4ccccc4nc32)cc1 | 2 | i | -11 | i | / | /
COc1ccc(CCC(=O)NNC(=O)Cn2nc(C)cc2C)cc1 | -1 | i | -4 | i | / | /
Cc1nnc(NC(=O)c2nc(S(=O)(=O)Cc3ccccc3)ncc2Cl)s1 | -10 | i | -18 | -11* | 28%* | i
CC(C)Cn1c(N)c(C(=O)COC(=O)CC23CC4CC(CC(C4)C2)C3)c(=O)n(C)c1=O | -3 | i | 0 | i | / | /
N#Cc1c(N)c(C#N)c(-c2ccc3c(c2)OCO3)c2c1CCCC2 | 5 | i | 2 | i | / | /
N#Cc1nc(Cc2cccc3ccccc23)oc1N1CCOCC1 | -7 | i | -2 | -5.3* | 59%* | i
Cc1ccc(NC(=S)NNc2ccc([N+](=O)[O-])cc2S(=O)(=O)Nc2ccccc2C(=O)O)cc1C | -11 | i | -25 | -7.2* | 50%* | i
CCCCCc1c(C)[nH]c2nc3ccccc3n2c1=O | -7 | i | -6 | i | / | /
COc1cc(C(=O)NC(=S)NNC(=O)[C@H]2C[C@@H]2c2ccccc2)cc(OC)c1OC | -7 | i | -17 | -5.9* | 48%* | i
O=C(NC1CCCCCCC1)c1ccc(CNc2c(N3CCOCC3)c(=O)c2=O)cc1 | -6 | i | 4 | -9.4* | 13%* | i
Cc1cc(C)c(C#N)c(SCC(=O)Nc2ccccc2C)n1 | -3 | i | -3 | i | / | /
COCCn1cnc2c1c(=O)n(Cc1ccc(C#N)cc1)c(=O)n2Cc1ccccc1 | -16 | i | 6 | i | / | /
